Compound activity from PubChem.
This is a sample that favours compounds with a hit; in the whole collection about 3.8% have one here.
FN deposition inh = inhibitors of fibronectin matrix deposition, primary screen, AH1F cells, Alexa488-fibronectin fluorescence, plate reader; AH1F fibroblasts, overnight; AID 743247, 2014; 350,000 compounds, 0.086% hits; inhibition, % at 12.6 µM;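 active = mean inhibition across replicates of 30% or more, regardless of how many single replicates reach that level; inconclusive = mean under 30% yet at least half of replicates reach 30%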;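 also: positive control wells lacked labelled fibronectin entirely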
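Measured by – fluorescence 485/525 nm · System – AH1F fibroblast monolayer, labelled fibronectin deposition · Amount – 10000 cells per well · Buffer or medium – serum-reduced DMEM (2% serum) · Doses – single dose, pinned · Also added – fluorescent fibronectin at 24 nM final · Schedule – 1 h cell attachment, overnight exposure to compound and label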
SIRT5 inh = SIRT5 desuccinylase inhibitors, primary screen, biochemical, fluorescence imaging, single point, set 5 | NAD-dependent protein deacylase sirtuin-5, mitochondrial (Homo sapiens), Q9NXA8 | Purified SirT5, succinyl-peptide AMC, trypsin-coupled fluorescence | inhibition, % at 15 µM | 330,000 compounds, 1.1% hits | AID 652115, 2013; in the data active = inhibition above about 15%; inconclusive = no clear call, values can overlap the other calls
Target sequence (Q9NXA8 whole entry, looked up): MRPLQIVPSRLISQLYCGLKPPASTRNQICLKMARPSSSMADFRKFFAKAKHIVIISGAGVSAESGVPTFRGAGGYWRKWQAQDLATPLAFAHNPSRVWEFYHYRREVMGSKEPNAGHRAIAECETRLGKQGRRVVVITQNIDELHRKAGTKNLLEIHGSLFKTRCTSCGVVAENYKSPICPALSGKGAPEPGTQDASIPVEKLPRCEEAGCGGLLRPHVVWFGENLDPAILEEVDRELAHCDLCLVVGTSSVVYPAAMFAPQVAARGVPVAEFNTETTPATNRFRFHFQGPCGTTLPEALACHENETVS
FGF22 binding = binders of human FGF22 protein, primary screen, FGF22 synaptogenesis inhibitor project, biophysical, thermal shift, single point; AID 651658, 2012; Fibroblast growth factor 22 (Homo sapiens), Q9HCT0; 340,000 compounds, 1.5% hits; recombinant FGF22 thermal shift, SYPRO orange fluorescence; percent of sucrose octasulfate shift, DMSO zero; activity (Tm shift, normalised), % at 9.99 µM;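 active = mean Tm shift, scaled 0 neutral to 100 positive control, at about 1.3% or above, every replicate too, limit read from the data; inconclusive = no clear call, values can overlap the other calls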
Target sequence (Q9HCT0 whole entry, looked up): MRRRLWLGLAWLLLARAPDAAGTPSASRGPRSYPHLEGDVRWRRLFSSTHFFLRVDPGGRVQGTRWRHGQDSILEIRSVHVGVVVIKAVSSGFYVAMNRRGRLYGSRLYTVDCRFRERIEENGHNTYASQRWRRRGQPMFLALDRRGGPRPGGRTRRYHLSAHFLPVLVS
XiGFP reactiv = activators of inactive X chromosome reactivation, primary screen, imaging, XiGFP fibroblasts, GFP high-content imaging, set 2; 360,000 compounds, 0.055% hits; XiGFP mouse fibroblasts, % GFP-positive cells imaging, 3 d; cells co-treated with 5-aza-dC sensitizer; scaled so ellipticine positive control = 100%; activation, % at 7.58 µM;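 active = mean normalized replicate activation at least 10% and every replicate at or above 10%; inconclusive = only one of the two criteria met; inactive = mean below 10% and not all replicates reach 10%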;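 also: 0% = median of on-plate neutral control wells and 100% = ellipticine 6 µM median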
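Material: XiGFP fibroblasts, SV40-immortalized; Buffer or medium: DMEM containing 5-aza-dC; Compound dosing: single point; Times: 3 days compound exposure.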
DENV2 CPE rescue = inhibitors of DENV2 cytopathic effect, primary screen, cell-based, plate reader, single concentration | 350,000 compounds, 1.7% hits | CPE inhibition, % at 9.99 µM | AID 651640, 2012 | DENV2-infected cells, cytopathic effect rescue; in the data active = CPE inhibition above about 20%, passing the limit was not always enough; inconclusive = no clear call, values can overlap the other calls; tested in BHK-21 cells;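 also: 0% = median of neutral control wells and 100% = median of positive control wells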
ARNT-TACC3 inh = disruptors of ARNT/TACC3 protein interaction, primary screen, biochemical, AlphaScreen, single concentration | AlphaScreen His-ARNT PAS-B/GST-TACC3 binding, luminescence; TACC3 fragment carries E629A point mutation | 390,000 compounds, 0.66% hits | inhibition, % at 9.99 µM | AID 623870, 2012;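 active = mean inhibition of replicates at least 50% and at least half of replicates each reaching 50%; inconclusive = half or more replicates reach 50% but mean below 50%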;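 also: 0% = complete ARNT plus TACC3 wells and 100% = ARNT alone without TACC3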
The depositor's hits bear a star; ? = inconclusive; . = no result given.

SMILES	FN deposition inh	SIRT5 inh	FGF22 binding	XiGFP reactiv	DENV2 CPE rescue	ARNT-TACC3 inh
CC1(C)C=C2C(=NN(c3ccccc3)C(N)=C2C#N)CO1	6	-1	0	0	-6	46*
COc1cccc(CNC(=O)[C@H]2[C@H](CO)[C@H]3Cn4c(ccc(-c5cccnc5)c4=O)[C@@H]2N3C(C)=O)c1	.	-38	0	0	0	-3
CCC(=O)N(c1ccc(C(=O)O)cc1)c1nc(-c2ccc(OC)cc2)c(C)s1	.	.	44*	0	3	4
O=C(Nc1nccs1)[C@H]1[C@H](CO)[C@H]2Cn3c(cccc3=O)[C@H]2N1C(=O)C1CCC1	.	16*	0	0	-3	11
C[C@@H]1CN([C@@H](C)CO)C(=O)c2cc(NS(=O)(=O)c3ccccc3)ccc2O[C@@H](C)CCCCO[C@H]1CN(C)S(=O)(=O)c1ccc(Cl)cc1	-13	16*	0	1	3	.
Cc1ccc(S(=O)(=O)N(C)C[C@@H]2OCCCC[C@@H](C)Oc3ccc(NC(=O)Nc4ccc(F)cc4)cc3C(=O)N([C@@H](C)CO)C[C@@H]2C)cc1	10	7	0	0	-3	0
C[C@H](O)C#Cc1ccc2c(c1)O[C@H](CN(C)CC1CCCCC1)[C@H](C)CN([C@H](C)CO)S2(=O)=O	-2	1	0	0	0	4
COc1cccc(NC(=O)N2CC3(C2)[C@H](c2ccccc2)[C@@H](CO)N3C(=O)C2CCC2)c1	10	4	0	0	14	.
C[C@@H]1CCCCO[C@H](CN(C)C(=O)c2ccccc2)[C@H](C)CN([C@@H](C)CO)C(=O)c2cc(NC(=O)C3CCCCC3)ccc2O1	.	-1	0	-1	6	-3
C[C@@H]1CCCCO[C@H](CN(C)C(=O)c2ccncc2)[C@H](C)CN([C@H](C)CO)C(=O)c2cc(NC(=O)CCC(F)(F)F)ccc2O1	1	.	0	0	74*	4
COc1cccc(S(=O)(=O)N(C)C[C@@H]2Oc3cc(C4=CCCC4)ccc3S(=O)(=O)N([C@H](C)CO)C[C@H]2C)c1	-20	23*	0	0	55*	2
O=C(c1ccccc1)N1CC(=O)N2[C@H](CO)[C@@H](c3ccc(C#Cc4ccccc4)cc3)[C@@H]2C1	.	5	.	0	21*	.
COc1ccc(C(=O)OCC(=O)N(Cc2ccccc2)Cc2ccccc2)c(O)c1	-3	.	43*	0	5	.
CC(Sc1nnnn1C1CC1)C(=O)Nc1cccc(S(=O)(=O)N2CCOCC2)c1 (configuration not stated)	1	-5	0	0	-4	-7
N#C[C@@H]1[C@H](c2ccc(C#CC3CCCC3)cc2)[C@@H](CO)N1S(=O)(=O)c1ccccc1	-10	-4	0	0	50*	-5
CC(C)(C(=O)N1CCC1(C)C(=O)NS(=O)(=O)c1cccc(F)c1)c1ccccc1 (configuration not stated)	-4	-1	0	0	0	.
COc1ccc2c3c(n(C)c2c1)[C@@H](CO)N(C(=O)Nc1ccc(F)cc1)CC31CN(S(=O)(=O)c2cccs2)C1	.	.	.	1	46*	.
CCC(=O)N1CC2(C1)CN(S(=O)(=O)c1ccccc1)[C@@H](CO)c1[nH]c3cc(OC)ccc3c12	.	.	0	0	15	.
Cc1cnc(C(=O)OCC(=O)C23CC4CC(CC(C4)C2)C3)cn1	5	17*	0	0	-1	.
COc1ccc(CCNC(=O)CN2C(=O)NC3(CCCCC3)C2=O)cc1	5	-1	0	0	1	-1
C[C@H]1CCCCO[C@@H](CN(C)C(=O)C2CCCCC2)[C@@H](C)CN([C@@H](C)CO)C(=O)c2cc(NC(=O)Cc3ccccc3)ccc2O1	.	-1	1.9*	0	10	-1
COc1cc(C(=O)c2ccccc2Cl)c([N+](=O)[O-])cc1OC	-5	2	44*	0	1	2
COc1ccc(S(=O)(=O)N(C)C[C@H]2OCCCC[C@H](C)Oc3ccc(NC(=O)C4CCCCC4)cc3C(=O)N([C@H](C)CO)C[C@H]2C)cc1	-1	4	-1	0	-2	7
Cc1ccc(N(CC(=O)N2CCOCC2)S(C)(=O)=O)cc1Cl	-1	16*	0	0	3	-4
COc1ccc(CN2CCN(c3ncnc4scc(-c5ccc(F)cc5)c34)CC2)cc1	4	0	0	0	1	48*
SMILES	FN deposition inh	SIRT5 inh	FGF22 binding	XiGFP reactiv	DENV2 CPE rescue	ARNT-TACC3 inh
Cc1[nH]n(-c2ccccc2)c(=O)c1Sc1ccc(Cl)cc1	.	.	.	.	.	7
C/C=C/c1ccc([C@@H]2[C@@H](CO)N(C(=O)C3CC3)[C@H]2CN(C)C(=O)CN(C)C)cc1	7	-2	0	0	2	-10
COc1ccc(C)cc1N(C)C(=O)Cc1c(C(=O)O)n(C)c2ccccc12	-4	29*	0	0	-12	-6
CC(C)(C(=O)N1CCC1(C)C(=O)NS(=O)(=O)c1cccc(Cl)c1)c1ccccc1 (configuration not stated)	1	-3	1	1	44*	.
COC(=O)Cn1c(C(=O)N(C)C)cc2c1C[C@H]1CN(C(=O)c3ccccc3)[C@@](Cc3ccc(F)cc3)(C(=O)OC)[C@@H]21	0	.	0	0	63*	.
O=C(CN1CCN(C(=O)c2cc(C3CC3)nn2-c2ccccc2)CC1)Nc1ccc(F)cc1	4	0	0	0	6	.
S=C(Nc1ccc(Cl)c(Cl)c1)N1CCCC1	-2	-2	0	0	-4	-1
O=C(N[C@H]1CC[C@H](CC(=O)N2CCc3ccccc3C2)O[C@H]1CO)C1CCOCC1	-5	9	0	0	?	6
Cc1ccc(S(=O)(=O)N(C)C[C@@H]2Oc3ccc(NS(=O)(=O)c4cn(C)cn4)cc3CC(=O)N([C@@H](C)CO)C[C@H]2C)cc1	.	.	.	-1	.	.
CC(C)C(=O)N1CCC1(C)C(=O)Nc1ccccc1OC(F)F (configuration not stated)	0	2	0	0	?	.
CC(C)NC(=O)Nc1ccc2c(c1)C(=O)N([C@@H](C)CO)C[C@@H](C)[C@H](CN(C)C(=O)Nc1ccc(C(F)(F)F)cc1)O2	.	2	0	0	7	0
COc1cccc(S(=O)(=O)Nc2ccc3c(c2)[C@H]2C[C@@H](CC(=O)NCc4ccc(Cl)cc4)O[C@H](CO)[C@H]2O3)c1	.	7	-1	0	3	-3
